Columns and labels:
Cytochrome P450 2A6 = target: T1, Cytochrome P450 2A6 (Homo sapiens, UniProt P11509); experiment: Drug metabolism in human recombinant CYP2A6 mediated oxidative metabolism at 10 uM; type: ADME; details: recombinant enzyme
T1 sequence (P11509 whole entry): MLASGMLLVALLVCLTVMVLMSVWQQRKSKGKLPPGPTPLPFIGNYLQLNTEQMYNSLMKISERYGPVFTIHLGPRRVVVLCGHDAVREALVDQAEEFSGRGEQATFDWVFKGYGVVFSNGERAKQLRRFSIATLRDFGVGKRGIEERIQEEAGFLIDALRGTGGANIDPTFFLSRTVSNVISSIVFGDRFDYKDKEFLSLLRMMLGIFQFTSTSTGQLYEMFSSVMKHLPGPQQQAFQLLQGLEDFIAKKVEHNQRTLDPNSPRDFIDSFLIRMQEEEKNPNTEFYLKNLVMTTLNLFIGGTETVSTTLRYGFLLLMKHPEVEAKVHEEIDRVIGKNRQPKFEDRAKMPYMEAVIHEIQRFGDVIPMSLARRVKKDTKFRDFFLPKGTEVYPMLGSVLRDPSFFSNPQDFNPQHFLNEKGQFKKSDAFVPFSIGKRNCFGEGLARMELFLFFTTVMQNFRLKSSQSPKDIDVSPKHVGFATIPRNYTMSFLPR
Method in brief: (§1)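 Recombinant human P450 at 50 nM incubated with 10 µM Rh2 and 2 mM NADPH in 100 mM potassium phosphate pH 7.4, 37°C, 60 min; ice-cold acetonitrile stop; duplicates; metabolites detected by LC/ion-trap MSn.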

Liver = experiment: Drug uptake in rat liver at 50 mg/kg, po; type: ADME, organism-based; design: dose 50 mg/kg, route oral; details: in vivo, read-out: Drug uptake
Cytochrome P450 2D6 = Cytochrome P450 2D6 (Homo sapiens, UniProt P10635); experiment: Drug metabolism in human recombinant CYP2D6 mediated oxidative metabolism at 10 uM; type: ADME; details: recombinant enzyme; method in brief: as §1
Sequence of Cytochrome P450 2D6 (P10635 whole entry): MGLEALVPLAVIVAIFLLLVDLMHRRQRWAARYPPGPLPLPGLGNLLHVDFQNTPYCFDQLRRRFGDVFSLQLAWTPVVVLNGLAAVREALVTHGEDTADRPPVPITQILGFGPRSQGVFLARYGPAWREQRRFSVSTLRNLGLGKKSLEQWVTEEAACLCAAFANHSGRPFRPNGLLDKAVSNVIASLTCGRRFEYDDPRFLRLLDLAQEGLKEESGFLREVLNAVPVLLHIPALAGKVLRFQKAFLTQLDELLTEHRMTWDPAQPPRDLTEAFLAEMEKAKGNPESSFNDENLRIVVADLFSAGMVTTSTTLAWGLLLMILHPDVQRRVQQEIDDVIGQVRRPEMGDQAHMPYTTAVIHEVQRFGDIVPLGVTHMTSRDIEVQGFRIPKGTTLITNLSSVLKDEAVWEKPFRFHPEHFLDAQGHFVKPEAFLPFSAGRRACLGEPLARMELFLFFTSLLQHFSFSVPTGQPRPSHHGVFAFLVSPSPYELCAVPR

Liver microsome [1] = experiment: Drug metabolism in human liver microsomes assessed as oxidative metabolism at 10 uM in presence of 0.4 uM ticlopidine CYP2B6/CYP2C19 inhibitor; type: ADME
Method in brief: (§2)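 Pooled human liver microsomes (1 mg/ml, mixed-gender, 50 donors), 10 µM Rh2, 2 mM NADPH and selective inhibitor in 100 mM potassium phosphate pH 7.4; 37°C, 60 min; ice-cold acetonitrile stop; uninhibited controls; duplicates; formation of M1-2, M1-3 and M1-4+M1-5 quantified by LC/ion-trap MSn.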

Cytochrome P450 2C8 = target: T2, Cytochrome P450 2C8 (Homo sapiens, UniProt P10632); experiment: Drug metabolism in human recombinant CYP2C8 mediated oxidative metabolism at 10 uM; type: ADME; details: recombinant enzyme; method in brief: as §1
T2 sequence (P10632 whole entry): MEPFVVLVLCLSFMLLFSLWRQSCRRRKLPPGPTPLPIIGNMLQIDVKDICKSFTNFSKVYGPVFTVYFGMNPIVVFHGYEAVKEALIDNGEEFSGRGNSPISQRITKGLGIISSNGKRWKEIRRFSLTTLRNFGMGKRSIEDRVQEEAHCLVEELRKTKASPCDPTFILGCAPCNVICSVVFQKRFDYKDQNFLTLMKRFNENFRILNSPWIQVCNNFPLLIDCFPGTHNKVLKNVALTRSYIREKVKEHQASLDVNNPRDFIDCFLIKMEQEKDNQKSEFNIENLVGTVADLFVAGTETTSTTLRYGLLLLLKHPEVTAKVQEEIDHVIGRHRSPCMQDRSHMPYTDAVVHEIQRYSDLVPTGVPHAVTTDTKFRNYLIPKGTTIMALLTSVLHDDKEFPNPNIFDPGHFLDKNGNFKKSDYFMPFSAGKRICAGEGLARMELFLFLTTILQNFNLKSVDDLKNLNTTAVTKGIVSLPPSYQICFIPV

Cytochrome P450 2B6 = target: T3, Cytochrome P450 2B6 (Homo sapiens, UniProt P20813); experiment: Drug metabolism in human recombinant CYP2B6 mediated oxidative metabolism at 10 uM; type: ADME; details: recombinant enzyme; method in brief: as §1
T3 sequence (P20813 whole entry): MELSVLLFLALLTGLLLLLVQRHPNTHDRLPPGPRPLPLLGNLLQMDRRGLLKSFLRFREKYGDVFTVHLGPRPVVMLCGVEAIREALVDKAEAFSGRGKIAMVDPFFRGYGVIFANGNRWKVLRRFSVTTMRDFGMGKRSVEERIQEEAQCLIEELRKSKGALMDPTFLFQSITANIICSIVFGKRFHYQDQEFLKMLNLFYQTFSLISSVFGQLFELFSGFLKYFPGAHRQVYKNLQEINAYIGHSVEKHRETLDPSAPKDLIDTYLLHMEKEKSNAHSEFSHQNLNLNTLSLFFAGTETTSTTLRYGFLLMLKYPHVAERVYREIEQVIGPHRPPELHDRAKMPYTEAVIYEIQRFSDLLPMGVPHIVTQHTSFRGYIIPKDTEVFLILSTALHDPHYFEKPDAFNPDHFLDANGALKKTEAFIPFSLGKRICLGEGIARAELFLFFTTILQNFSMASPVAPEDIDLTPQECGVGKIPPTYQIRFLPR

Cytochrome P450 2C9 = Cytochrome P450 2C9 (Homo sapiens, UniProt P11712); experiment: Drug metabolism in human recombinant CYP2C9 mediated oxidative metabolism at 10 uM; type: ADME; details: recombinant enzyme; method in brief: as §1
Sequence of Cytochrome P450 2C9 (P11712 whole entry): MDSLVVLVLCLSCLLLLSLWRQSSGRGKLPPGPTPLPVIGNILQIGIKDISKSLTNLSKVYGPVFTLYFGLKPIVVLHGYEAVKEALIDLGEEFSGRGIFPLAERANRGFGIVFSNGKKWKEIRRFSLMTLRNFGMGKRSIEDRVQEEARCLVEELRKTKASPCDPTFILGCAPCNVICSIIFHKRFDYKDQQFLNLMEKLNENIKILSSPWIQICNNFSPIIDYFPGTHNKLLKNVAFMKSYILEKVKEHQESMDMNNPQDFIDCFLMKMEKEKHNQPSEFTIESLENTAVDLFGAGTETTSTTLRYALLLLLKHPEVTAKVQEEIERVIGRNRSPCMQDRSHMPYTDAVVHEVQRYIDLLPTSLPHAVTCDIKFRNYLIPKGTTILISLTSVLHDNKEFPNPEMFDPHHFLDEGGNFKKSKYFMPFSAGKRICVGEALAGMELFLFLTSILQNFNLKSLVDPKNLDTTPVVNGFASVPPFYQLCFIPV

Liver microsome [2] = experiment: Drug metabolism in human liver microsomes assessed as oxidative metabolism at 10 uM in presence of 2 uM quinidine CYP2D6 inhibitor; type: ADME; method in brief: as §2
[3] = Drug excretion in rat feces at 50 mg/kg, po; type: ADME, organism-based; design: dose 50 mg/kg, route oral; details: faeces, read-out: Drug excretion
[4] = Drug metabolism in cynomolgus monkey liver microsomes assessed as (24S,25)-epoxydamma-rane-12,20-diol-3-beta-D-glucopyranoside formation at 10 uM after 1 hr by LC/MS analysis in presence of GSH; type: ADME, Macaca fascicularis
Method in brief: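 Male cynomolgus monkey liver microsomes (1 mg/ml) with 10 µM Rh2, 2 mM GSH and 2 mM NADPH in 100 mM potassium phosphate pH 7.4, 37°C, 60 min after 3 min preincubation; microsomes start reaction; ice-cold acetonitrile stop; no-NADPH controls; duplicates; LC/ion-trap MSn detection.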

Cytochrome P450 2E1 = Cytochrome P450 2E1 (Homo sapiens, UniProt P05181); experiment: Drug metabolism in human recombinant CYP2E1 mediated oxidative metabolism at 10 uM; type: ADME; details: recombinant enzyme; method in brief: as §1
Sequence of Cytochrome P450 2E1 (P05181 whole entry): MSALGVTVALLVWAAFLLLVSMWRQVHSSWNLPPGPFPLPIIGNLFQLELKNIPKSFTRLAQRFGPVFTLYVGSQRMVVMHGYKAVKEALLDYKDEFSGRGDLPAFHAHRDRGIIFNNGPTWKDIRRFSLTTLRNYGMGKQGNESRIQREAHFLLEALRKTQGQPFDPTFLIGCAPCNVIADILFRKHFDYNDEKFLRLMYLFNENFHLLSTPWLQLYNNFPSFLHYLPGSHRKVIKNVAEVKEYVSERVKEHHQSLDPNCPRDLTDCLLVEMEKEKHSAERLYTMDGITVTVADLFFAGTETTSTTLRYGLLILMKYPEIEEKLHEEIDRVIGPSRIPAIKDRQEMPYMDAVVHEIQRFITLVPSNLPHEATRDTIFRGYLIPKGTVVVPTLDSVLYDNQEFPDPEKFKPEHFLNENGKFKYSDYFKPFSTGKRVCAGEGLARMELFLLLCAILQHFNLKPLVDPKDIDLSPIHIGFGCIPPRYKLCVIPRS

[5] = Drug metabolism in cynomolgus monkey liver microsomes assessed as (2S)-2-amino-5-((2R)-1-(carboxymethylamino)-3-((6S)-2,6-dihydroxy-6-((3S,5R,8R,9R,10R,12R,13R,14R,17S)-12-hydroxy-4,4,8,10,14-pentamethyl-3-((2R,3R,4S,5S,6R)-3,4,5-trihydroxy-6-(hydroxymethyl)tetrahydro-2H-pyran-2-yloxy)hexadecahydro-1H-cyclopenta[a]phenanthren-17-yl)-2-methylheptan-3-ylthio)-1-oxopropan-2-ylamino)-5-oxopentanoic acid formation at 10 uM by LC/MS analysis in presence of 1 uM ketoconazole; type: ADME, Macaca fascicularis
Method in brief: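 Cynomolgus monkey liver microsomes (1 mg/ml) with 2 mM GSH, 10 µM Rh2 and 1.0 µM ketoconazole preincubated 10 min before adding 2 mM NADPH; GSH conjugate measured by LC/ion-trap MSn peak area; duplicates.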

Liver microsome [6] = experiment: Drug metabolism in human liver microsomes assessed as oxidative metabolism at 10 uM in presence of 10 uM ketoconazole CYP3A inhibitor; type: ADME; method in brief: as §2
Cytochrome P450 2C19 = Cytochrome P450 2C19 (Homo sapiens, UniProt P33261); experiment: Drug metabolism in human recombinant CYP2C19 mediated oxidative metabolism at 10 uM; type: ADME; details: recombinant enzyme; method in brief: as §1
Sequence of Cytochrome P450 2C19 (P33261 whole entry): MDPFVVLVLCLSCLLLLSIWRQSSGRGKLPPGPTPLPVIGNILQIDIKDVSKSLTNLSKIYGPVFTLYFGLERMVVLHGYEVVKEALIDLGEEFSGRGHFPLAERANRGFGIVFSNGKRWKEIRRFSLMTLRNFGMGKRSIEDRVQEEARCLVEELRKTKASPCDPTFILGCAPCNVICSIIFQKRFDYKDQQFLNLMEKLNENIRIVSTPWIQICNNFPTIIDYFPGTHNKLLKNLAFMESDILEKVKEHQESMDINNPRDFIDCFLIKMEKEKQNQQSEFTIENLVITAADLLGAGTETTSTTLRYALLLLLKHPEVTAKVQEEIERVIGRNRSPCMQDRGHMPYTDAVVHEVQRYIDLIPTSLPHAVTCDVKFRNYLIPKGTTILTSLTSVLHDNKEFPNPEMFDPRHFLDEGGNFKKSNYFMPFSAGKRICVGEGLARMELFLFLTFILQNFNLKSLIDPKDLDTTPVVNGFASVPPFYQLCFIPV

[7] = Drug excretion in rat urine at 50 mg/kg, po; type: ADME, organism-based; design: dose 50 mg/kg, route oral; details: in vivo
[8] = Oral bioavailability in Wistar rat at 25 mg/kg; type: ADME, organism-based; details: in vivo
Liver microsome [9] = experiment: Drug metabolism in human liver microsomes assessed as oxidative metabolism at 10 uM in presence of 1 uM sulfaphenazole CYP2C9 inhibitor; type: ADME; method in brief: as §2

With `CC(C)=CCC[C@](C)(O)[C@H]1CC[C@]2(C)[C@@H]1[C@H](O)C[C@@H]1[C@@]3(C)CC[C@H](O[C@@H]4O[C@H](CO)[C@@H](O)[C@H](O)[C@H]4O)C(C)(C)[C@@H]3CC[C@]12C` [GINSENOSIDE RH2] the Drug metabolism (Cytochrome P450 2A6) was “metabolite_not_detected”, the concentration (Liver) was 60 µM and the Drug metabolism (Cytochrome P450 2D6) was “metabolite_not_detected”. The Drug metabolism (Liver microsome [1]) was “metabolite_detected”, the Drug metabolism (Cytochrome P450 2C8) was “metabolite_not_detected” and the Drug metabolism (Cytochrome P450 2B6) was “metabolite_not_detected”. The Drug metabolism (Cytochrome P450 2C9) was “metabolite_not_detected”, the Drug metabolism (Liver microsome [2]) was “metabolite_detected” and the dose excreted [3] was less than 10%. For the same molecule, the Drug metabolism [4] was “metabolite_detected”, the Drug metabolism (Cytochrome P450 2E1) was “metabolite_not_detected” and the Drug metabolism [5] was “metabolite_not_detected”. The Drug metabolism (Liver microsome [6]) was “metabolite_not_detected”, the Drug metabolism (Cytochrome P450 2C19) was “metabolite_not_detected” and the Drug excretion [7] was “metabolite_not_detected”. For the same molecule, the bioavailability [8] was 28% and the Drug metabolism (Liver microsome [9]) was “metabolite_detected”.

Source: ChEMBL document CHEMBL3525925, “In vitro studies on the oxidative metabolism of 20(s)-ginsenoside Rh2 in human, monkey, dog, rat, and mouse liver microsomes, and human liver s9” (Drug Metab Dispos, 2012)
